Among the data in ChEMBL document CHEMBL3352487, “Synthesis, antibacterial activity, and biological evaluation of formyl hydroxyamino derivatives as novel potent peptide deformylase inhibitors against drug-resistant bacteria” (Eur J Med Chem, 2014) are MIC values, retold here.

In general, MIC refers to the smallest concentration in the dilution series that meets the test's criterion for growth inhibition.

≈ marks a conversion by molar mass, not a printed value.

Holding throughout (type): functional
One experiment deals with Streptococcus pneumoniae. Nature of the experiment: Antimicrobial activity against penicillin-resistant Streptococcus pneumoniae after 24 hrs by broth microdilution method. Summed up: (§1)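 Broth microdilution following NCCLS M7-A4, using ATCC strains and clinical isolates from a provincial hospital.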
Background: Dilution methods test growth across graded concentrations, often in twofold steps.

The test system of experiment [1] is Staphylococcus epidermidis. Nature of the experiment: Antimicrobial activity against methicillin-resistant Staphylococcus epidermidis after 24 hrs by broth microdilution method. Summed up: as §1
Another experiment has as its system Moraxella catarrhalis. Kind of experiment: Antimicrobial activity against Moraxella catarrhalis after 24 hrs by broth microdilution method. Summed up: (§2)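 Broth microdilution following NCCLS M7-A4; ATCC strains and clinical isolates from a provincial hospital.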
The subject of experiment [2] is Staphylococcus aureus. Nature of the experiment: Antimicrobial activity against Staphylococcus aureus after 24 hrs by broth microdilution method. Summed up:
as §2

Experiment [3] concerns Staphylococcus aureus. Kind of experiment: Antimicrobial activity against methicillin-resistant Staphylococcus aureus after 24 hrs by broth microdilution method. The method in brief:
as §1

The subject of experiment [4] is Staphylococcus aureus. Nature of the experiment: Antimicrobial activity against methicillin-susceptible Staphylococcus aureus after 24 hrs by broth microdilution method. The method in brief: as §2
The subject of the next experiment is Enterococcus faecalis. Nature of the experiment: Antimicrobial activity against Enterococcus faecalis after 24 hrs by broth microdilution method. The method in brief: as §2
Experiment [5] has as its system Staphylococcus epidermidis. Nature of the experiment: Antimicrobial activity against methicillin-susceptible Staphylococcus epidermidis after 24 hrs by broth microdilution method. The method in brief: as §2

Regarding `O=CN(O)C[C@@H](CC1CCCC1)C(=O)N1C[C@@H](F)C[C@H]1C(=O)Nc1ccc(F)c[n+]1[O-]`, the MIC against Streptococcus pneumoniae was 0.03 µg/mL (≈ 0.0681 µM); in experiment [1], 4 µg/mL (≈ 9.08 µM); in the experiment on Moraxella catarrhalis, 0.25 µg/mL (≈ 0.568 µM); against Staphylococcus aureus [2], 2 µg/mL (≈ 4.54 µM); in the experiment with Staphylococcus aureus [3], 2 µg/mL (≈ 4.54 µM); against Staphylococcus aureus [4], 0.5 µg/mL (≈ 1.14 µM). Moreover, the MIC with Enterococcus faecalis is 8 µg/mL (≈ 18.2 µM); in experiment [5] it was 0.25 µg/mL (≈ 0.568 µM).

Turning to `Cc1cnc(NC(=O)[C@@H]2C[C@H](C)CN2C(=O)[C@H](CC2CCCC2)CN(O)C=O)s1`, the MIC against Streptococcus pneumoniae came out at 0.03 µg/mL (≈ 0.071 µM); in experiment [1] it was 2 µg/mL (≈ 4.73 µM); in the experiment on Moraxella catarrhalis it was 0.5 µg/mL (≈ 1.18 µM); against Staphylococcus aureus [2], 1 µg/mL (≈ 2.37 µM); with Staphylococcus aureus [3] it was 1 µg/mL (≈ 2.37 µM); in the experiment on Staphylococcus aureus [4], 0.5 µg/mL (≈ 1.18 µM). The MIC in the experiment on Enterococcus faecalis stood at 4 µg/mL (≈ 9.47 µM); in experiment [5] it was 0.25 µg/mL (≈ 0.592 µM).

Consider `C[C@H]1C[C@@H](C(=O)Nc2ccc(F)c[n+]2[O-])N(C(=O)[C@H](CC2CCCC2)CN(O)C=O)C1`, for which the MIC was 0.03 µg/mL (≈ 0.0687 µM) with Streptococcus pneumoniae; 1 µg/mL (≈ 2.29 µM) in experiment [1]; 0.5 µg/mL (≈ 1.15 µM) against Moraxella catarrhalis; 0.5 µg/mL (≈ 1.15 µM) against Staphylococcus aureus [2]; 0.5 µg/mL (≈ 1.15 µM) against Staphylococcus aureus [3]; 0.5 µg/mL (≈ 1.15 µM) with Staphylococcus aureus [4]. In addition, the results for the MIC (against Enterococcus faecalis; in experiment [5]) were 2 µg/mL (≈ 4.58 µM) and 1 µg/mL (≈ 2.29 µM), respectively.

On to `Cc1cnc(NC(=O)[C@@H]2C[C@H]3CCCC[C@@H]3N2C(=O)[C@H](CC2CCCC2)CN(O)C=O)s1`, for which the MIC is 0.03 µg/mL (≈ 0.0648 µM) with Streptococcus pneumoniae; 8 µg/mL (≈ 17.3 µM) in experiment [1]; 0.5 µg/mL (≈ 1.08 µM) in the experiment with Moraxella catarrhalis; 4 µg/mL (≈ 8.65 µM) in the experiment on Staphylococcus aureus [2]; 4 µg/mL (≈ 8.65 µM) against Staphylococcus aureus [3]; 4 µg/mL (≈ 8.65 µM) against Staphylococcus aureus [4]. For the same compound, the MIC with Enterococcus faecalis was more than 16 µg/mL; in experiment [5], 0.5 µg/mL (≈ 1.08 µM).

For `O=CN(O)C[C@@H](CC1CCCC1)C(=O)N1[C@H](C(=O)Nc2ccc(F)cn2)C[C@H]2CCCC[C@@H]21`, the MIC was determined as 0.03 µg/mL (≈ 0.0651 µM) against Streptococcus pneumoniae; 4 µg/mL (≈ 8.69 µM) in experiment [1]; 0.03 µg/mL (≈ 0.0651 µM) with Moraxella catarrhalis; 4 µg/mL (≈ 8.69 µM) against Staphylococcus aureus [2]; 4 µg/mL (≈ 8.69 µM) against Staphylococcus aureus [3]; 4 µg/mL (≈ 8.69 µM) against Staphylococcus aureus [4]. Moreover, the minimum inhibitory concentration (MIC) with Enterococcus faecalis is more than 16 µg/mL; in experiment [5], 0.25 µg/mL (≈ 0.543 µM).

As to `Cc1ccc(NC(=O)[C@@H]2C[C@H]3CCCC[C@@H]3N2C(=O)[C@H](CC2CCCC2)CN(O)C=O)nc1`, the MIC turned out to be 0.03 µg/mL (≈ 0.0657 µM) against Streptococcus pneumoniae; 8 µg/mL (≈ 17.5 µM) in experiment [1]; 0.5 µg/mL (≈ 1.1 µM) with Moraxella catarrhalis; 4 µg/mL (≈ 8.76 µM) against Staphylococcus aureus [2]; 4 µg/mL (≈ 8.76 µM) with Staphylococcus aureus [3]; 4 µg/mL (≈ 8.76 µM) in the experiment on Staphylococcus aureus [4]. For the same compound, the figures for the minimum inhibitory concentration (MIC) (in the experiment on Enterococcus faecalis; in experiment [5]) were more than 16 µg/mL and 0.5 µg/mL (≈ 1.1 µM), respectively.
